The record followed here is publication PMC11327602 (Heliyon, 2024).

One assay concerns the target jack bean urease (Canavalia ensiformis, UniProt P07374). In words: Urease inhibition assay. It is filed as biochemical. The conditions noted are these: for IC50: Enzyme (SEM ±) J.B Urease, IC50, mean ± SEM, 3 experiments.
Assay [1] has as its target Bacillus Pasteurii urease (Sporosarcina pasteurii, UniProt P41020). Briefly: Urease inhibition assay. It is filed as biochemical. The following applies: Enzyme (SEM ±) B.P Urease, IC50, mean ± SEM, 3 experiments.
The target in a further assay is α-Glucosidase (Saccharomyces cerevisiae, UniProt P53341). Briefly: α-Glucosidase inhibition assay. It is filed as biochemical. A digest of the protocol: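 Test compound (200–800 μg/mL) pre-incubated 5 min at 37 °C with 2 % w/v starch (sucrose) solution in 0.2 M Tris buffer, pH 8.0. 5 mM p-nitrophenyl-α-D-glucopyranoside added intermittently, then α-glucosidase (1 U/mL), 40 min at 35 °C. Stopped with […]; absorbance read at 405 nm. % inhibition = (control − sample)/control × 100; samples above 50 % taken to IC50.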

A short description of assay [2]: DPPH free radical scavenging activity. The following applies: for IC50: read-out: DPPH scavenging IC50. On the technique in general: DPPH is a stable violet radical that fades when it is reduced.
Another assay in a line: ABTS method. The conditions noted are these: for IC50: read-out: ABTS scavenging IC50.
A short description of assay [3]: Superoxide anion scavenging assay. The following applies: for IC50: read-out: superoxide anion scavenging IC50.

Where “and” joins values, the source holds several entries; their conditions need not be identical. Identical values can stand only once.

Sequence of α-Glucosidase (P53341 whole entry): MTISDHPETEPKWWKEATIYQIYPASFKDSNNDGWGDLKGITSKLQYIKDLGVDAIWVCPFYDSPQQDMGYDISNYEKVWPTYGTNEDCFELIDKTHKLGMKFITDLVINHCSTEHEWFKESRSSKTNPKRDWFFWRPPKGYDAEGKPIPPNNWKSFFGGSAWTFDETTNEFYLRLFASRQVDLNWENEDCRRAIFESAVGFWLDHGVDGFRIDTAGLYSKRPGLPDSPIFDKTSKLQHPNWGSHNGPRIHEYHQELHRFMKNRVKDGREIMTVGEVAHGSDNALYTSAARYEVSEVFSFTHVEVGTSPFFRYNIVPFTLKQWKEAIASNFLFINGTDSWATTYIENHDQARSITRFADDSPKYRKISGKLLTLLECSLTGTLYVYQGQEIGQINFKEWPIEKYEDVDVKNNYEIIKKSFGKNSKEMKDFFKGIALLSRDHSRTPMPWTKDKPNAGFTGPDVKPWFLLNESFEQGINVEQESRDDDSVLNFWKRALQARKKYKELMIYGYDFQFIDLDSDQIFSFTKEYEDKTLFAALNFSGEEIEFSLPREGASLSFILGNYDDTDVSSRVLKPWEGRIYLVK
Sequence of Bacillus Pasteurii urease (P41020 whole entry): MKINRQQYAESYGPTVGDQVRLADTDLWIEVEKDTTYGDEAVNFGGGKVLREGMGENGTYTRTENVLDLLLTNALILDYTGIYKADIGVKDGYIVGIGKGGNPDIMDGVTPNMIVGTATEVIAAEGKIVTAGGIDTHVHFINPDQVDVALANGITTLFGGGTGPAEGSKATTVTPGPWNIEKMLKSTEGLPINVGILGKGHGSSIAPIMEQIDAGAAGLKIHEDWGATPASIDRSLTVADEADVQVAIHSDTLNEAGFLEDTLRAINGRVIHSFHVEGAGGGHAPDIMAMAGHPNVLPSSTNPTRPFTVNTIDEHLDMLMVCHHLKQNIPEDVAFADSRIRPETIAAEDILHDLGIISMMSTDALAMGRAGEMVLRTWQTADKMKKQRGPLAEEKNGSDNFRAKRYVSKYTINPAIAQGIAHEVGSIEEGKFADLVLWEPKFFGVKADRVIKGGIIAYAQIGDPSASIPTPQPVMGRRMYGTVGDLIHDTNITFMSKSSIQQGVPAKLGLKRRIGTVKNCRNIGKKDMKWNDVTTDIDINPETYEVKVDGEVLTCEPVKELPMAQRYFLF
Sequence of Bacillus Pasteurii urease (P41021 whole entry partner): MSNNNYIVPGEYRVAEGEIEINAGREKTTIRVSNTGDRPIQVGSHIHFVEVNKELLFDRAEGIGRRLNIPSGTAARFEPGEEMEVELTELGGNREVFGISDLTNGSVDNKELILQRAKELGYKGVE
Sequence of Bacillus Pasteurii urease (P41022 whole entry partner): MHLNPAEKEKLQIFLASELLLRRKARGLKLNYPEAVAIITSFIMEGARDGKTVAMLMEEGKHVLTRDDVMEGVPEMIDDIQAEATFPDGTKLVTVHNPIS
Sequence of jack bean urease (P07374 whole entry, looked up): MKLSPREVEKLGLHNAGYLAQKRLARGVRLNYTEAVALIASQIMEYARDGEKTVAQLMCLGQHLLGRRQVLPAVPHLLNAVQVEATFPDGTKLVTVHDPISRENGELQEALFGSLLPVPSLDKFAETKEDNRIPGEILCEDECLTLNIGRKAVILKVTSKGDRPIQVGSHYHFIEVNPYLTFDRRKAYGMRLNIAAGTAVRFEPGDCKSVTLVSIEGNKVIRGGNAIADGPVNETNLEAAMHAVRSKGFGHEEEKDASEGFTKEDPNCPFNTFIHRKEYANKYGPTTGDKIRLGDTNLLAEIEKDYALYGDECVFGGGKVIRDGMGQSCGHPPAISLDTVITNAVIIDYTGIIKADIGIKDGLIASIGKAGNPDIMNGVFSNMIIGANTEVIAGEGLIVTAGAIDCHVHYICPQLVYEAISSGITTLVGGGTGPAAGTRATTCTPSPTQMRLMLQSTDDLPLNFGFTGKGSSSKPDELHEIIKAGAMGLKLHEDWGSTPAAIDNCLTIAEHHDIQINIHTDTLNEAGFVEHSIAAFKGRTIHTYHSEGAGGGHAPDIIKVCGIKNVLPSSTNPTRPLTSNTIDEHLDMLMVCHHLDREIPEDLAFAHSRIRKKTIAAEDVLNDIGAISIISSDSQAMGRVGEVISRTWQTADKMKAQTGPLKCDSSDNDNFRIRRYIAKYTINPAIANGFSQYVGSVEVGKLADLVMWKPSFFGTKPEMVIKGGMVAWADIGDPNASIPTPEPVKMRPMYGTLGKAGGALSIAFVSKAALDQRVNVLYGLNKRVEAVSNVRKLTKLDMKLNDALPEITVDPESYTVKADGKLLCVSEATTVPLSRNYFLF

For orientation: IC50 means the concentration that inhibits the measured activity by half. For `C=CCN(c1nccs1)S(=O)(=O)c1ccc(OC)cc1` [Compound 27, N-allyl-4-methoxy-N-(thiazol-2-yl)benzenesulfonamide], the “Types of inhibition (urease)” value at jack bean urease is reported as “Competitive”. For the same compound, the IC50 on jack bean urease was 24.1 ± 0.34 µM; in assay [1], 26.37 ± 0.22 µM; in assay [2], ~39.2 µM and 39.2 µM; in “ABTS method” it was 40.05 ± 0.08 µM; in assay [3] it was 45 ± 0.19 µM. Moreover, the “Type of Inhibition (α-glucosidase and α-amylase)” value (“Type of Inhibition” below) on α-Glucosidase is “Non-competitive”. For the same compound, the “DPPH % Scavenging” value is 33.2 ± 0.01% in assay [2] (25 μM), 59.6 ± 0.2% in assay [2] (50 μM), 75.4 ± 0.2% in assay [2] (75 μM) and 91.8 ± 0.03% in assay [2] (100 μM). The “ABTS % Scavenging” value in “ABTS method” (10 μM) came out at 10.02 ± 0.05%; in “ABTS method” (20 μM), 19.08 ± 0.03%; in “ABTS method” (30 μM) it was 43.02 ± 0.09%; in “ABTS method” (40 μM), 70.02 ± 0.11%; in the assay “ABTS method” (50 μM), 93.09 ± 0.02%. In addition, the “superoxide anion % scavenging” value in assay [3] (25 μM) turned out to be 25 ± 0.17%; in assay [3] (50 μM) it was 71 ± 0.25%; in assay [3] (75 μM), 86 ± 0.03%; in assay [3] (100 μM) it was 93 ± 0.52%.

As to `Cc1ccc(S(=O)(=O)N(Cc2ccccc2)c2nccs2)cc1` [Compound 19, N-Benzyl-4-methyl-N-(thiazol-2-yl)benzenesulfonamide], at jack bean urease, the “Types of inhibition (urease)” value is on record as “Competitive”. The IC50 worked out at 26.15 ± 0.02 µM at jack bean urease; 29.05 ± 0.01 µM in assay [1]; 40.01 ± 0.01 µM in assay [2]; 37.01 ± 0.04 µM in the assay “ABTS method”; 42 ± 0.15 µM in assay [3]. Besides, on α-Glucosidase, the “Type of Inhibition” value was “Competitive”. The “DPPH % Scavenging” value is 39.1 ± 0.2% in assay [2] (25 μM), 65.8 ± 0.03% in assay [2] (50 μM), 89.6 ± 0.11% in assay [2] (75 μM) and 95.1 ± 0.41% in assay [2] (100 μM). For the same compound, the “ABTS % Scavenging” value in the assay “ABTS method” (10 μM) amounted to 18.01 ± 0.09%; in the assay “ABTS method” (20 μM), 37.05 ± 0.04%; in “ABTS method” (30 μM) it was 41.09 ± 0.01%; in “ABTS method” (40 μM), 69.02 ± 0.03%; in “ABTS method” (50 μM), 89.03 ± 0.91%. For the same compound, the “superoxide anion % scavenging” value in assay [3] (25 μM) is listed as 32 ± 0.07%; in assay [3] (50 μM), 59 ± 0.25%; in assay [3] (75 μM) it was 80 ± 0.11%; in assay [3] (100 μM) it was 88 ± 0.01%.

`Cc1ccc(S(=O)(=O)N(C)c2nccs2)cc1` [Compound 33, N,4-Dimethyl-N-(thiazol-2-yl)benzenesulfonamide]: the “Types of inhibition (urease)” value at jack bean urease is given as “Non-competitive”. Also, the IC50 was 22.1 ± 0.29 µM against jack bean urease; 25.09 ± 0.14 µM in assay [1]; ~34.4 µM and 34.4 µM in assay [2]; ~35.1 µM in “ABTS method”; 38 ± 0.55 µM in assay [3]. For the same compound, the “Type of Inhibition” value on α-Glucosidase is “Competitive”. Also, the “inhibition against both enzymes (α-glucosidase and α-amylase), in words” value (from here on “inhibition against both enzymes”) on α-Glucosidase is on record as “weak inhibition”. Moreover, the “DPPH % Scavenging” value in assay [2] (25 μM) stood at 30.2 ± 0.2%; in assay [2] (50 μM) it was 37.4 ± 0.1%; in assay [2] (75 μM) it was 65.6 ± 0.01%; in assay [2] (100 μM), 88.3 ± 0.2%. For the same compound, the “ABTS % Scavenging” value in the assay “ABTS method” (10 μM) is recorded as 29.02 ± 0.08%; in “ABTS method” (20 μM), 41.07 ± 0.03%; in the assay “ABTS method” (30 μM) it was 49.08 ± 0.01%; in “ABTS method” (40 μM), 72.02 ± 0.07%. For the same compound, the “superoxide anion % scavenging” value in assay [3] (25 μM) worked out at 20 ± 0.01%; in assay [3] (50 μM), 51 ± 0.03%; in assay [3] (75 μM), 60 ± 0.15%; in assay [3] (100 μM) it was 99 ± 0.18%.

In the case of `CN(c1nccs1)S(=O)(=O)c1ccc(F)cc1` [Compound 38, 4-Fluoro-N-methyl-N-(thiazol-2-yl)benzenesulfonamide], the “Types of inhibition (urease)” value on jack bean urease is “Competitive”. Moreover, the IC50 amounted to 24.31 ± 0.18 µM against jack bean urease; 27.15 ± 0.14 µM in assay [1]; 69.5 ± 0.1 µM in assay [2]; 49.03 ± 0.15 µM in “ABTS method”; 67.6 ± 0.93 µM in assay [3]. In addition, at α-Glucosidase, the “Type of Inhibition” value is given as “Non-competitive”. For the same compound, the “DPPH % Scavenging” value in assay [2] (25 μM) was determined as 21.3 ± 0.11%; in assay [2] (50 μM), 67.3 ± 0.2%; in assay [2] (75 μM), 89.3 ± 0.05%; in assay [2] (100 μM), 95.01 ± 0.9%. The “ABTS % Scavenging” value in the assay “ABTS method” (10 μM) came to 13.2 ± 0.91%; in “ABTS method” (20 μM), 35.3 ± 0.42%; in “ABTS method” (30 μM) it was 41.2 ± 0.71%; in the assay “ABTS method” (40 μM), 48.13 ± 0.11%; in “ABTS method” (50 μM) it was 79.3 ± 0.44%. Moreover, the “superoxide anion % scavenging” value is 31.5 ± 0.11% in assay [3] (25 μM), 45.01 ± 0.5% in assay [3] (50 μM), 55.7 ± 0.5% in assay [3] (75 μM) and 92.5 ± 0.03% in assay [3] (100 μM).

Turning to `CN(c1nccs1)S(=O)(=O)c1ccccc1` [Compound 36, N-Methyl-N-(thiazol-2-yl)benzenesulfonamide], the “Types of inhibition (urease)” value at jack bean urease is “Competitive”. Moreover, the IC50 was 14.06 ± 0.03 µM against jack bean urease; 17.06 ± 0.03 µM in assay [1]; ~49.3 µM and 49.3 µM in assay [2]; 45.07 ± 0.09 µM in the assay “ABTS method”; 57.1 ± 0.09 µM in assay [3]. Also, the “Type of Inhibition” value at α-Glucosidase was “Non-competitive”. Moreover, the “inhibition against both enzymes” value against α-Glucosidase is “weak inhibition”. The “DPPH % Scavenging” value in assay [2] (25 μM) stood at 25.3 ± 0.07%; in assay [2] (50 μM), 65.5 ± 0.12%; in assay [2] (75 μM), 88.3 ± 0.11%; in assay [2] (100 μM), 93.8 ± 0.09%. The “ABTS % Scavenging” value is given as 23.2 ± 0.11% in the assay “ABTS method” (10 μM); 37.5 ± 0.2% in “ABTS method” (20 μM); 48.3 ± 0.21% in “ABTS method” (30 μM); 65.5 ± 0.01% in “ABTS method” (40 μM); 87.5 ± 0.05% in the assay “ABTS method” (50 μM). Besides, the “superoxide anion % scavenging” value in assay [3] (25 μM) came to 20.6 ± 0.11%; in assay [3] (50 μM) it was 43.6 ± 0.12%; in assay [3] (75 μM), 65.1 ± 0.5%; in assay [3] (100 μM) it was 87.5 ± 0.08%.

Take `COc1ccc(S(=O)(=O)N(C)c2nccs2)cc1` [Compound 34, 4-Methoxy-N-methyl-N-(thiazol-2-yl)benzenesulfonamide]: the “Types of inhibition (urease)” value at jack bean urease is “Competitive”. Further, the IC50 came to 16 ± 0.21 µM at jack bean urease; 18.7 µM in assay [1]; 45.5 ± 0.05 µM in assay [2]; 47.1 µM in the assay “ABTS method”; 52.1 ± 0.01 µM in assay [3]. On α-Glucosidase, the “Type of Inhibition” value is given as “Non-competitive”. The “inhibition against both enzymes” value at α-Glucosidase was “weak inhibition”. Also, the “DPPH % Scavenging” value in assay [2] (25 μM) is 29.2 ± 0.01%; in assay [2] (50 μM), 69.6 ± 0.2%; in assay [2] (75 μM) it was 78.4 ± 0.2%; in assay [2] (100 μM) it was 94.8 ± 0.03%. Further, the “ABTS % Scavenging” value in the assay “ABTS method” (10 μM) was 27.2 ± 0.01%; in “ABTS method” (20 μM), 35.6 ± 0.2%; in the assay “ABTS method” (30 μM), 46.4 ± 0.2%; in the assay “ABTS method” (40 μM), 69.8 ± 0.03%; in “ABTS method” (50 μM), 80.1 ± 0.08%. Moreover, the “superoxide anion % scavenging” value is on record as 18.2 ± 0.01% in assay [3] (25 μM), 39.6 ± 0.2% in assay [3] (50 μM), 69.4 ± 0.2% in assay [3] (75 μM) and 89.8 ± 0.03% in assay [3] (100 μM).

For the compound `CN(c1nccs1)S(=O)(=O)c1ccc([N+](=O)[O-])cc1` [Compound 39, N-Methyl-4-nitro-N-(thiazol-2-yl)benzenesulfonamide], the “Types of inhibition (urease)” value at jack bean urease is given as “Non-competitive”. Moreover, the IC50 at jack bean urease was 38.17 ± 0.01 µM; in assay [1], 43.71 ± 0.13 µM; in assay [2] it was 43.02 ± 0.13 µM; in the assay “ABTS method”, 36.09 ± 0.15 µM; in assay [3] it was 54.1 ± 0.55 µM. Also, the “Type of Inhibition” value at α-Glucosidase was “Non-competitive”. Further, the “inhibition against both enzymes” value against α-Glucosidase is on record as “weak inhibition”. For the same compound, the “DPPH % Scavenging” value was 15.04 ± 0.05% in assay [2] (25 μM), 55.02 ± 0.08% in assay [2] (50 μM), 77.08 ± 0.11% in assay [2] (75 μM) and 91.01 ± 0.34% in assay [2] (100 μM). For the same compound, the “ABTS % Scavenging” value amounted to 24.02 ± 0.05% in the assay “ABTS method” (10 μM); 39.01 ± 0.3% in “ABTS method” (20 μM); 47.06 ± 0.1% in “ABTS method” (30 μM); 72.11 ± 0.09% in the assay “ABTS method” (40 μM); 102.03 ± 0.01% in the assay “ABTS method” (50 μM). For the same compound, the “superoxide anion % scavenging” value in assay [3] (25 μM) is reported as 22.2 ± 0.01%; in assay [3] (50 μM), 48.5 ± 0.17%; in assay [3] (75 μM), 71.4 ± 0.34%; in assay [3] (100 μM), 93.8 ± 0.11%.
